In ChEMBL document CHEMBL4616691 (ACS Med Chem Lett, 2020):
Converted amounts (≈) assume the structure as drawn. The source made the active and inactive calls. The calls are words filed in the database; no cut-off is given here.

Columns and labels:
[1] = target: T1, NPC intracellular cholesterol transporter 1 (Homo sapiens) (UniProt O15118); assay: Inhibition of NPC1 in HUVEC cells assessed as accumulation of cholesterol in perinuclear structure at 0.2 uM incubated for 24 hrs by filipin staining based confocal microscopy analysis; assay type: cell-based
T1 sequence (whole entry): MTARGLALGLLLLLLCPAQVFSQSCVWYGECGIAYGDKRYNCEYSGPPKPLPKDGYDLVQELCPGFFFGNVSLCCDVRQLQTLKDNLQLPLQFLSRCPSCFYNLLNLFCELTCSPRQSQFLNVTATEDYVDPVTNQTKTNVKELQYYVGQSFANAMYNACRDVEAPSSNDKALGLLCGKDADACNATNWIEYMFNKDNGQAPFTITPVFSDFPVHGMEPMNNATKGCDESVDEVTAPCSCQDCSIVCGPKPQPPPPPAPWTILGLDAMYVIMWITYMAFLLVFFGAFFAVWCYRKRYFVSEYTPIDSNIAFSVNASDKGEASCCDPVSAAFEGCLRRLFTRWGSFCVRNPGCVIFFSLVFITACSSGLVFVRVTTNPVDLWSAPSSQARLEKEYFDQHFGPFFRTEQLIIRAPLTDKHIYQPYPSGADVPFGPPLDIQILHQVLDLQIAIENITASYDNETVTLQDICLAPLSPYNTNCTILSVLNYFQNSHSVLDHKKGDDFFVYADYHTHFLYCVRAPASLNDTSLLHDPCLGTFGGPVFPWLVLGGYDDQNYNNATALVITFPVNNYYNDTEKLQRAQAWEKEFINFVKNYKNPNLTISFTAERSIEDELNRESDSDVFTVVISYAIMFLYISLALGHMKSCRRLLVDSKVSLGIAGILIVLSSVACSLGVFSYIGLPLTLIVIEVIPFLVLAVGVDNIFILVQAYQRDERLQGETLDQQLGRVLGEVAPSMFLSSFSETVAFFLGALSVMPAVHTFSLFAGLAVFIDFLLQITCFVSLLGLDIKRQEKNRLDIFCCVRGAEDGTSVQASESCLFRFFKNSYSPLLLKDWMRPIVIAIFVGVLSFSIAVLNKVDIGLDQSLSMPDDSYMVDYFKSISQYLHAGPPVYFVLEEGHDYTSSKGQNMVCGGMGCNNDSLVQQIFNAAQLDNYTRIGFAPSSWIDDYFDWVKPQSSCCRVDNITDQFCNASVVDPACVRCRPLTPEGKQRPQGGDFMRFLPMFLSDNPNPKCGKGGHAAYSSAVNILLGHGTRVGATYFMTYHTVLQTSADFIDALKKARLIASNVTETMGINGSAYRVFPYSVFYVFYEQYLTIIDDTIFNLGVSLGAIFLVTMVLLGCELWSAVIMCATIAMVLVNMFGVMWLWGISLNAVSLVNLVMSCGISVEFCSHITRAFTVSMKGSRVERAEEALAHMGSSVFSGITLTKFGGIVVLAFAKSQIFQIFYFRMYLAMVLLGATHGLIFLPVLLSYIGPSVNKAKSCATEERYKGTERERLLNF
Procedure, shortened: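 Primary HUVECs incubated 24 h with 0.2 μM compound or DMSO. Intracellular cholesterol stained with filipin and imaged by confocal fluorescence microscopy, 25x objective.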

[2] = Inhibition of NPC1/VDAC1 in HUVEC cells assessed as reduction in cell proliferation pretreated for 24 hrs followed by [3H]thymidine incorporation by scintillation counter method; assay type: cell-based; settings: Homo sapiens
Procedure, shortened: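 HUVEC proliferation read by [³H]-thymidine incorporation, giving IC50. Mean ± SD of three independent experiments, each run in triplicate.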

[3] = target: Serine/threonine-protein kinase mTOR (Homo sapiens) (UniProt P42345); assay: Inhibition of mTOR in HUVEC cells assessed as reduction in phosphorylation of p70S6K measured after 24 hrs by Western blot analysis; assay type: cell-based
Procedure, shortened: (§1)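 HUVECs exposed to test compound at 0.05, 0.25, 0.5, 1 or 2 μM, or DMSO vehicle, for 24 h. Lysates probed by western blot for VEGFR2, phospho- and total ACC, phospho- and total S6K, with β-actin as loading reference.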

[4] = target: AMP-activated protein kinase, AMPK (Homo sapiens) (UniProt P54646+O43741+P54619+Q9UGJ0+Q9Y478+Q13131+Q9UGI9); assay: Activation of AMPK in HUVEC cells assessed as phosphorylation of acetyl CoA carboxylase measured after 24 hrs by Western blot analysis; assay type: cell-based; procedure, shortened: as §1
HUVEC [5] = assay: Inhibition of NPC1/VDAC1 in HUVEC cells assessed as inhibition of tube formation at 3 uM measured after 24 hrs by Calcein-AM staining based fluorescence microscopy analysis relative to control; assay type: cell-based; settings: Homo sapiens
Procedure, shortened: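 HUVECs seeded on Matrigel-coated wells and treated with DMSO or 3 μM compound for 24 h. Networks stained with Calcein-AM and imaged by fluorescence microscopy. Total tube length quantified from the images against DMSO control. Mean ± SD of three independent experiments.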

[6] = target: Vascular endothelial growth factor receptor 2 (Homo sapiens) (UniProt P35968); assay: Inhibition of VEGFR2 glycosylation in HUVEC cells assessed as disappearance of VEGFR2 at 0.5 to 2 uM measured after 24 hrs by Western blot analysis; assay type: cell-based; procedure, shortened: as §1
Chain of Vascular endothelial growth factor receptor 2 (Homo sapiens) (P35968 whole entry): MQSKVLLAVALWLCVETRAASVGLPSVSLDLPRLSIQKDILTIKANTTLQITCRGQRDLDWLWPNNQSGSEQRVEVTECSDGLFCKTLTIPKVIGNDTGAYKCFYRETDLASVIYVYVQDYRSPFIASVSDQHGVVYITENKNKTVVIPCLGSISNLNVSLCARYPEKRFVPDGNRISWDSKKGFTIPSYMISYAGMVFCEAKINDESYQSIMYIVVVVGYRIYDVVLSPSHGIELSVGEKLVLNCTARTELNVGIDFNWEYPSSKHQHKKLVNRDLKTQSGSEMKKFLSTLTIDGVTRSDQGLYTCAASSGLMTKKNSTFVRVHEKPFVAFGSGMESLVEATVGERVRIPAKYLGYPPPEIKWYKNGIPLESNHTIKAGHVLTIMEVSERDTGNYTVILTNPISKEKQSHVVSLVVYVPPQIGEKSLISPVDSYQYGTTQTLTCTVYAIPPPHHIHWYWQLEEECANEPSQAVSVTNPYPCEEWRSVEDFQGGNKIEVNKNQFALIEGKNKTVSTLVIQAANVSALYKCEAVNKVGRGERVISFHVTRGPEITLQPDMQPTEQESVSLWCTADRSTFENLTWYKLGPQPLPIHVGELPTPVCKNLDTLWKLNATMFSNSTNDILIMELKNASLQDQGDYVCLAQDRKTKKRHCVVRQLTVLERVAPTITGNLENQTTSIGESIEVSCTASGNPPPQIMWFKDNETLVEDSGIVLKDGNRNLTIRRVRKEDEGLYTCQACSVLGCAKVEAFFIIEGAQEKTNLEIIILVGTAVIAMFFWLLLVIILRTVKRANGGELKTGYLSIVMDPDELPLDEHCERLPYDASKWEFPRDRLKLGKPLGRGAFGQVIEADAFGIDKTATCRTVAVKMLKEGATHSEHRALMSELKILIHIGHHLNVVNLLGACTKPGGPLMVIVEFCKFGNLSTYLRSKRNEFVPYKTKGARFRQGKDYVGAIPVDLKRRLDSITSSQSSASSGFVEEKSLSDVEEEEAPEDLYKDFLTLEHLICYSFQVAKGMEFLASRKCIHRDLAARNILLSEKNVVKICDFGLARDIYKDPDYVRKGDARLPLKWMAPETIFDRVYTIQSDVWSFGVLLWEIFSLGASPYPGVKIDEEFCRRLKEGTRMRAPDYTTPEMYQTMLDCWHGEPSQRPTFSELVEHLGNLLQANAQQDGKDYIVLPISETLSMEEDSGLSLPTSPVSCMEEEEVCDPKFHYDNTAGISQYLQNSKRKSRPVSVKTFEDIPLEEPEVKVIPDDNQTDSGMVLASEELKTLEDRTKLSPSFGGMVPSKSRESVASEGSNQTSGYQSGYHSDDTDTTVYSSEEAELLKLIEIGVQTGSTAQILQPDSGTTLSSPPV

Cytochrome P450 3A4 = Cytochrome P450 3A4 (Homo sapiens, UniProt P08684); assay: Inhibition of CYP3A4 (unknown origin); assay type: ADME
Chain of Cytochrome P450 3A4 (P08684 whole entry): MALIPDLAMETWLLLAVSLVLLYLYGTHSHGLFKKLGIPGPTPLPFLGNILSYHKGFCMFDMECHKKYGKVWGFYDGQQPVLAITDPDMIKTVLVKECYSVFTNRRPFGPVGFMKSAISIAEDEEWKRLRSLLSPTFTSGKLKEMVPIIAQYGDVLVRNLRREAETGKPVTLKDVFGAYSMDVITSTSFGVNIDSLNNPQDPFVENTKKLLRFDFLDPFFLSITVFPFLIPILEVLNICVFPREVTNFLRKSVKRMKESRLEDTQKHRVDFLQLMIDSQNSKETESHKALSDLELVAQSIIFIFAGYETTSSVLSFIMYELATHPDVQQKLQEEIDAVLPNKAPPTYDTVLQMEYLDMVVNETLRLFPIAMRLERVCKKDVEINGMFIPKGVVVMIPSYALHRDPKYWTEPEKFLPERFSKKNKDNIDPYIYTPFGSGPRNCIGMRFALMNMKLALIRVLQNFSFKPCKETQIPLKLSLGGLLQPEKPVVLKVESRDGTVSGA

HUVEC [7] = assay: Effect on VEGFR2 localization in human HUVEC cells assessed as accumulation of VEGFR2 in perinuclear region at 2 uM by DAPI staining based confocal micrscopy; assay type: functional, cell-based
Procedure, shortened: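 HUVECs treated with DMSO or 2 μM compound. Cells immunostained for VEGFR2 (green) and Golgi marker GM130 (red), nuclei counterstained with DAPI. Imaged by confocal microscopy, scoring perinuclear VEGFR2 and its colocalization with GM130.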

[8] = Thermodynamic solubility in 0.001N HCl by HPLC analysis; assay type: physicochemical; settings: for solubility thermodynamic: 0.001N HCl, read-out: Therm_solubility
Procedure, shortened: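 Thermodynamic solubility measured in 0.001 N HCl (pH 3), chosen to resemble acidic gastric fluid. Dissolved compound quantified by HPLC and reported in […].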

Row | solubility thermodynamic [8] | SMILES | IC50 [2] | also measured
1 | 0.951 µg/mL (≈ 1.34 µM) | CCC(C)n1ncn(-c2ccc(N3CCN(c4ccc(OC[C@@H]5CO[C@@](Cn6cnnn6)(c6ccc(Cl)cc6Cl)O5)cn4)CC3)cc2)c1=O (some centres not stated) | 77.1 nM | inhibition [1]: Active; inhibition [3]: Dose-dependent effect; Activity [4]: Dose-dependent effect; inhibition (HUVEC [5]): 70%; inhibition [6]: Active; IC50 (Cytochrome P450 3A4): > 90000 nM; Activity (HUVEC [7]): Active
2 | 6.48 µg/mL (≈ 9.19 µM) | CCC(C)n1ncn(-c2ccc(N3CCN(c4ccc(OC[C@@H]5CO[C@@](Cn6ccnc6)(c6ccc(Cl)cc6Cl)O5)nc4)CC3)cc2)c1=O (some centres not stated) | 468 nM | –
3 | 2.94 µg/mL (≈ 4.16 µM) | CCC(C)n1ncn(-c2ccc(N3CCN(c4ccc(OC[C@@H]5CO[C@@](Cn6ccnc6)(c6ccc(Cl)cc6Cl)O5)cn4)CC3)cc2)c1=O (some centres not stated) | 69.1 nM | –
4 | 17.2 µg/mL (≈ 23.7 µM) | CCC(C)n1ncn(-c2ccc(N3CCN(c4ccc(OC[C@@H]5CO[C@@](Cn6ccnc6)(c6ccc(Cl)cc6Cl)O5)cc4)CC3)c(F)c2)c1=O (some centres not stated) | 70.1 nM | –
5 | 0.116 µg/mL (≈ 0.164 µM) | CCC(C)n1ncn(-c2ccc(N3CCN(c4ccc(OC[C@@H]5CO[C@@](Cn6cncn6)(c6ccc(Cl)cc6Cl)O5)nc4)CC3)cc2)c1=O (some centres not stated) | 687 nM | –
6 | 41.3 µg/mL (≈ 58.6 µM) | CCC(C)n1ncn(-c2ccc(N3CCN(c4ccc(OC[C@@H]5CO[C@@](Cn6ccnc6)(c6ccc(Cl)cc6Cl)O5)cc4)CC3)cn2)c1=O (some centres not stated) | 636 nM | –
7 | 0.321 µg/mL (≈ 0.455 µM) | CCC(C)n1ncn(-c2ccc(N3CCN(c4ccc(OC[C@@H]5CO[C@@](Cn6cnnn6)(c6ccc(Cl)cc6Cl)O5)cc4)CC3)cc2)c1=O (some centres not stated) | – | inhibition [1]: Active
8 | 7.99 µg/mL (≈ 11.3 µM) | CCC(C)n1ncn(-c2ccc(N3CCN(c4ccc(OC[C@@H]5CO[C@@](Cn6ccnc6)(c6ccc(Cl)cc6Cl)O5)cc4)CC3)nc2)c1=O (some centres not stated) | 98.5 nM | –
9 | 0.255 µg/mL (≈ 0.352 µM) | CCC(C)n1ncn(-c2ccc(N3CCN(c4ccc(OC[C@@H]5CO[C@@](Cn6cncn6)(c6ccc(Cl)cc6Cl)O5)nc4)CC3)c(F)c2)c1=O (some centres not stated) | 446 nM | –
10 | 0.848 µg/mL (≈ 1.17 µM) | CCC(C)n1ncn(-c2ccc(N3CCN(c4ccc(OC[C@@H]5CO[C@@](Cn6cncn6)(c6ccc(Cl)cc6Cl)O5)cn4)CC3)c(F)c2)c1=O (some centres not stated) | 173 nM | –
11 | 0.0291 µg/mL (≈ 0.0402 µM) | CCC(C)n1ncn(-c2ccc(N3CCN(c4ccc(OC[C@@H]5CO[C@@](Cn6cncn6)(c6ccc(Cl)cc6Cl)O5)cc4)CC3)c(F)c2)c1=O (some centres not stated) | 128 nM | –

Second part, the compound before the results:

Row | SMILES | solubility thermodynamic [8] | IC50 [2] | also measured
12 | CCC(C)n1ncn(-c2ccc(N3CCN(c4ccc(OC[C@@H]5CO[C@@](Cn6cnnn6)(c6ccc(Cl)cc6Cl)O5)cn4)CC3)c(F)c2)c1=O (some centres not stated) | 0.708 µg/mL (≈ 0.975 µM) | 108 nM | inhibition [1]: Active
13 | CCC(C)n1ncn(-c2ccc(N3CCN(c4ccc(OC[C@@H]5CO[C@@](Cn6cnnn6)(c6ccc(Cl)cc6Cl)O5)cc4)CC3)c(F)c2)c1=O (some centres not stated) | 0.0528 µg/mL (≈ 0.0729 µM) | 153 nM | inhibition [1]: Active; IC50 (Cytochrome P450 3A4): > 90000 nM
14 | CCC(C)n1ncn(-c2ccc(N3CCN(c4ccc(OC[C@@H]5CO[C@@](Cn6cncn6)(c6ccc(Cl)cc6Cl)O5)cn4)CC3)cc2)c1=O (some centres not stated) | 0.114 µg/mL (≈ 0.161 µM) | 380 nM | –
15 | CCC(C)n1ncn(-c2ccc(N3CCN(c4ccc(OC[C@@H]5CO[C@@](Cn6ccnc6)(c6ccc(Cl)cc6Cl)O5)cn4)CC3)c(F)c2)c1=O (some centres not stated) | 125 µg/mL (≈ 173 µM) | 68 nM | –
16 | CCC(C)n1ncn(-c2ccc(N3CCN(c4ccc(OC[C@@H]5CO[C@@](Cn6cncn6)(c6ccc(Cl)cc6Cl)O5)cc4)CC3)nc2)c1=O (some centres not stated) | 0.0539 µg/mL (≈ 0.0763 µM) | 222 nM | –
17 | CCC(C)n1ncn(-c2ccc(N3CCN(c4ccc(OC[C@@H]5CO[C@@](Cn6cncn6)(c6ccc(Cl)cc6Cl)O5)cc4)CC3)cn2)c1=O (some centres not stated) | 0.496 µg/mL (≈ 0.703 µM) | 188 nM | –
18 | CCC(C)n1ncn(-c2ccc(N3CCN(c4ccc(OCC5COC(Cn6cncn6)(c6ccc(Cl)cc6Cl)O5)cc4)CC3)cc2)c1=O (configuration not stated) [ITRACONAZOLE] | – | – | inhibition [1]: Active; Activity (HUVEC [7]): Active; Therm_solubility ([8]; buffer): 0.0101 µg/mL
